Screens deposited in PubChem BioAssay by The Scripps Research Institute Molecular Screening Center.
In the library only some 4% were active in any assay of this set; here they are far more common.
CHO parental Ca: counter-screen for OX1R antagonists: effect in parental CHO cells | parental CHO-K1, ATP-induced calcium, Fluo-8 fluorescence | 330,000 tested, 0.63% active | inhibition, % at 5.6 µM;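 active = inhibition above that plate's mean sample inhibition plus 3 SD, cut at about 26% in these data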;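 also: 0% = ATP-challenged DMSO wells and 100% = DMSO wells without ATP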
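Material – parental CHO cells · Reagent – ATP stimulus · Compound – single nominal dose of 5.6 µM per compound · Detection – Fluo-8 fluorescence · Read-out basis – percent inhibition of calcium signal · Controls – ATP-challenged DMSO wells low, unchallenged DMSO wells high · Repeats – no replicates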
OX1R antag-1: blocks the human orexin 1 receptor. OX1R-expressing cells, FRET antagonist read-out. inhibition, % at 6.6 µM. 330,000 tested, 1.8% active. AID 485270; in the data active = inhibition mostly above about 38%, no sharp cut-off; inactive = mostly below about 40%;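 also: 0% = agonist challenge alone and 100% = reference antagonist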
OX1R antag-2: antagonists of human orexin 1 receptor; O43613; CHO/OX1R cells, Fluo-8 calcium fluorescence, orexin A; inhibition, % at 5 µM; 330,000 tested, 0.43% active; AID 434989;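 active = inhibition above its plate's threshold, mean inhibition of all tested compounds on the plate plus 3 SD, cut at about 37% in these data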;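 also: 0% = orexin A challenge wells and 100% = SB-334867-A antagonist wells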
TAAR1 agonist: agonists of human TAAR1 | CHO RD-HGA16 TAAR1, Fluo-8 calcium fluorescence; vehicle wells 0%, saturating PEA agonist 100% | AID 624467 | 360,000 tested, 0.99% active | Q96RJ0 | activation, % at 3 µM;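 active = activation above the mean activation of all test compounds in the run plus 3 SD, cut at about 38% in these data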
Target sequence (Q96RJ0 whole entry, looked up): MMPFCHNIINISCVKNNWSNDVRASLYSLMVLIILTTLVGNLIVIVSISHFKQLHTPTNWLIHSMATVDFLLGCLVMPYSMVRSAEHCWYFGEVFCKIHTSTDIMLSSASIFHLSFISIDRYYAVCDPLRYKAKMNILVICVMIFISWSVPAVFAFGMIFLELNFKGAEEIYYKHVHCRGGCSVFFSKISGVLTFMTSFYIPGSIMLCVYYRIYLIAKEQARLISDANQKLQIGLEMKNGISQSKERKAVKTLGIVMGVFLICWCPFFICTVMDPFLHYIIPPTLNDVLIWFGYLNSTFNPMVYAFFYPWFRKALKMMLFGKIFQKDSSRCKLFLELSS
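Repeats: no replicates (n 1) | Material: CHO-derived RD-HGA16 cells with stable Gα16 and human TAAR1 | Technique: Kinetic Fluo-8 calcium fluorescence | Schedule: 17-24 h seeding, 75 min 37 °C dye, 30 min RT | Evaluation: % activation from peak over basal fluorescence ratio, DMSO-to-PEA scaled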
TAAR1 antag: human TAAR1 antagonism. 360,000 tested, 1.5% active. inhibition, % at 3 µM. CHO RD-HGA16 TAAR1, Fluo-8 calcium fluorescence, antagonist;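 active = inhibition above a per-plate cutoff, the mean inhibition of test compounds on that plate plus 3 SD, cut at about 49% in these data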;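 also: 0% = DMSO plus EC80 beta-PEA response and 100% = DMSO alone without agonist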
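Test system: CHO RD-HGA16 cells bearing hTAAR1 | Reagent: β-PEA, EC80 | Compound dosing: 3 µM, single point | Schedule: Dye loading 75 min at 37 °C, then 30 min room temperature | Signal: Calcium fluorescence with Fluo-8 | Evaluation: Percent inhibition of PEA-evoked calcium signal, max/basal emission ratio | Control set: DMSO-only wells and EC80 β-PEA-stimulated wells | Repeats: Singlicate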
TAAR1 ag conf: confirmation of human TAAR1 agonists; shares compounds with TAAR1 agonist; CHO RD-HGA16 TAAR1, Fluo-8 calcium fluorescence; scaled: DMSO 0%, maximal phenethylamine 100%; activation, % at 3 µM; 2,400 tested, 82% active; AID 651783;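 active = activation above a cutoff set at the run's mean compound activation plus 3 SD, cut at about 39% in these data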
Ga16 nonsel ag: nonselective agonism, TAAR1 counter-screen. activation, % at 3 µM. shares compounds with TAAR1 agonist. 2,400 tested, 50% active. CHO-Ga16 parental, Fluo-8 calcium fluorescence; normalized to maximal ATP response, DMSO zero;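 active = activation above the run cutoff, the mean activation over all tested wells plus 3 SD, cut at about 12% in these data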;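 also: 0% = DMSO wells and 100% = maximal ATP response on the peak over basal ratio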
TAAR1 desens: TAAR1 response desensitization, agonist counter-screen; shares compounds with TAAR1 agonist; CHO RD-HGA16 hTAAR1, Fluo-8 calcium, beta-PEA response inhibition; inhibition, % at 3 µM; 2,400 tested, 46% active; AID 651951;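 active = inhibition above the run cutoff, the mean inhibition of all test compounds plus 3 SD, cut at about 49% in these data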;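 also: beta-PEA stimulus applied at its EC80; loss of beta-PEA calcium signal after compound pretreatment read as receptor desensitization; 0% = DMSO with beta-PEA at EC80 and 100% = DMSO alone without agonist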
Ga16 nonsel ant: nonselective Ga16 antagonism, counter-screen | shares compounds with TAAR1 agonist | CHO-Ga16 ATP-induced calcium, Fluo-8 fluorescence | inhibition, % at 3 µM | 2,400 tested, 39% active;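 active = inhibition above the plate's mean compound inhibition plus 3 SD, computed per plate, cut at about 22% in these data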;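 also: 0% = EC80 ATP with DMSO and 100% = DMSO wells without ATP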
An asterisk follows results filed as active; · = no result given; ! = repeats disagree.

SMILES	CHO parental Ca	OX1R antag-1	OX1R antag-2	TAAR1 agonist	TAAR1 antag	TAAR1 ag conf	Ga16 nonsel ag	TAAR1 desens	Ga16 nonsel ant
Cc1nn(-c2ccccc2)c(N2CCCC2)c1/C=N/NC(=O)c1ccccc1O	-16	28	-10	8	19	·	·	·	·
CCOc1ccc(N(CC(=O)Nc2ccccc2C(=O)N2CCCC2)S(C)(=O)=O)cc1	8	11	-9	3	3	·	·	·	·
Cc1nn(Cc2ccccc2Cl)c(C)c1NC(=O)c1cc(-c2ccc(F)cc2)on1	-21	3	-20	55*	63*	21	8	53*	26*
CCCN1C(=O)c2[nH]nc(-c3ccccc3)c2C1c1ccc(F)cc1 (stereo not given)	·	·	·	1	-44	·	·	·	·
CCOC(=O)c1c(NC(=O)CN2C(=O)NC(C)(c3ccc(OC(F)F)cc3)C2=O)sc(C)c1C (stereo not given)	30	-5	26	87*	53*	98*	42*	86*	51*
CCN(Cc1ccccc1)S(=O)(=O)c1ccc(C(=O)N(CCCN(C)C)c2nc3c(F)cccc3s2)cc1	-17	32	-41	14	21	·	·	·	·
C=CCc1cc(OC)ccc1OCCOCCN1CCc2ccccc2C1	-26	4	-23	48*	-12	56*	6	13	4
CCNC(=O)N(C)[C@H]1C[C@H]2c3[nH]c4ccccc4c3CCN2C[C@H]1[C@H](C)O	·	·	·	1	-4	·	·	·	·
COc1ccc(Cl)cc1Cn1c(C)c(C(=O)NCc2ccc(C#N)cc2)sc1=O	·	·	·	68*	76*	74*	37*	74*	50*
O=C(CN1C(=O)NC2(CCCC2)C1=O)OCc1cc(=O)n2cc(Br)ccc2n1	2	17	-6	0	-19	·	·	·	·
Cc1ccc(C(Nc2ccccc2)c2ccc3ccc(C)nc3c2O)c(C)c1 (stereo not given)	·	·	·	1	-39	·	·	·	·
Cc1cc(N)nc2nc(C(F)(F)F)nn12	0	27	6	1	1	·	·	·	·
COc1ccc(S(=O)(=O)NNC(=S)NCCc2ccccc2)c(OC)c1	-10	-3	-13	49*	-30	17	1	3	6
CN(C)Cc1c(C(C)(C)O)[nH]c2cc(C(F)(F)F)ccc12	·	·	·	0	-21	·	·	·	·
COC(=O)[C@@]12C[C@@H](CC(=O)NCCc3ccccc3OC)C(=O)N(Cc3ccc4c(c3)OCO4)C1=CCC(C)(C)C2	·	·	·	61*	51*	100*	0	58*	-1
Cn1c(=O)c(NC2CCCCC2)c2c3c(cccc31)C(=O)c1ccccc1-2	·	·	·	87*	66*	120*	124*	78*	83*
CC(Oc1ccc(Cl)cc1)C(=O)NNC(=S)NC(=O)c1ccco1 (stereo not given)	-1	-3	6	116*	49*	79*	61*	37	40*
O=C(NCC1CCCO1)c1ccc(NC(=O)c2ccc(Br)cc2)cc1 (stereo not given)	-24	5	-28	78*	-31	95*	8	71*	7
Cc1ccc(S(=O)(=O)n2nc(-n3c(C)ccc3C)c3c(F)cccc32)c2ccccc12	-8	1	-2	0	-12	·	·	·	·
COc1ccc(CNC(=O)c2sc(=O)n(Cc3ccccc3C)c2C)cc1	·	·	·	106*	70*	122*	82*	85*	54*
COc1cc(OC)c(-n2cc(-c3ccc(OC)c(OC)c3)[nH]c2=S)cc1Cl	·	·	·	96*	35	2	2	1	5
Cc1cc(NC(=O)CN2C(=O)NC3(CCCCC3)C2=O)ccc1N1CCCC1	·	·	·	2	-28	·	·	·	·
COc1cc(C(=O)NNC(=S)NC(=O)c2ccc(Cl)cc2)cc(OC)c1OC	-1	14	13	141*	86*	93*	84*	67*	43*
O=C(Nc1cccc(C(=O)Nc2ccc(Cl)cn2)c1)c1ccccc1	0	-2	-24	87*	86*	3	7	26	17
COc1ccc(NC(=O)CCNC(=O)C2CCN(S(=O)(=O)c3ccccc3)CC2)cc1OC	·	·	·	0	2	·	·	·	·
SMILES	CHO parental Ca	OX1R antag-1	OX1R antag-2	TAAR1 agonist	TAAR1 antag	TAAR1 ag conf	Ga16 nonsel ag	TAAR1 desens	Ga16 nonsel ant
CSc1ncnc2c1ncn2CCCNCCc1ccccn1	·	·	·	69*	-4	82*	4	19	4
CC1CCCN(C(=S)SCC(=O)c2cc(Br)cc(Br)c2O)C1 (stereo not given)	1	5	-23	74*	-19	82*	8	70*	19
O=C(NCCCl)c1ccc(OCc2ccccc2)cc1Cl	-9	2	-11	48*	-3	68*	17*	56*	19
O=C(CCS(=O)(=O)c1ccc2c(c1)NC(=O)CO2)NCc1ccccc1	-9	3	-17	1	-16	·	·	·	·
Cc1ccc(-c2nc(NC(=O)CSc3nnnn3-c3ccccc3)ns2)cc1	-29	15	0	5	6	·	·	·	·
Cc1cc(O)c(-c2cc(C(=O)Nc3ccc(S(=O)(=O)N4CCOCC4)cc3)[nH]n2)cc1C	-4	9	-18	16	23	·	·	·	·
N#C/C(=C\c1coc2ccc(O)cc2c1=O)C(=O)Nc1nc2ccccc2s1	64*	65*	81*	480*	104*	316*	295*	102*	95*
COc1cc(/C=N/Nc2snc(SC)c2C#N)cc(OC)c1OC	-8	37	-14	6	-5	·	·	·	·
S=C(SSC(=S)N1CCOCC1)N1CCOCC1	·	·	·	56*	-4	54*	23*	11	10
Cc1cc(C)n(C(CC(=O)N2CCc3ccccc3C2)C(=O)O)n1 (stereo not given)	-1	4	2	102*	90*	107*	4	94*	4
CCOc1ccc(NS(=O)(=O)c2ccc(NC(=S)NC(=O)C(C)C)cc2)cc1	6	5	20	59*	14	42*	20*	9	17
COc1cc2c(c(OC)c1OC)C(=O)C(=Cc1ccccc1)O2	·	·	·	1	33	·	·	·	·
CN(C)C(=O)CCC(=O)N1CCCC(N2CCN(c3cccc(C(F)(F)F)c3)CC2)C1 (stereo not given)	-14	11	-33	5	-13	·	·	·	·
